# According to PMC5616206 (Toxicology Reports, 2016):
# Entries after “also recorded” stand apart in the source; their conditions may differ. Like-named read-outs stand apart in the source and are kept apart here.
# Columns and labels:
# [1] = In vitro metabolism by rat liver microsomes; format: in vitro ADME, Sprague-Dawley rat; conditions: S9229 incubation, relative to S9229 at time = 0
# [2] = In vitro metabolism by human liver microsomes; format: in vitro ADME; conditions: S9229 incubation, relative to S9229 at time = 0
# [3] = Pharmacokinetics of S9229 in rats, single iv or oral dose; format: in vivo, Sprague-Dawley rats; conditions: for AUC(0-t) / Cmax / Tmax / Vd / clearance / half-life / bioavailability: Sprague-Dawley, rat, plasma; for AUC0-24hr Ratio / Cmax Ratio: vs 10 mg/kg dose
# Outline: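 Sprague-Dawley rats, 4/sex, received a 1 mg/kg bw IV bolus in 1% ethanol in saline, with tail-vein sampling from 2 min to 8 h. Oral groups (3/sex/group) were gavaged once with 10, 30 or 100 mg/kg bw in 1% methylcellulose and sampled from 15 min to 24 h. Plasma was assayed for parent and metabolites.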
# [4] = In vivo metabolism of S9229 in rats; parameters: species or system Sprague-Dawley rats; conditions: rat plasma, 1 h time point, 100 mg/kg bw oral
# [5] = tested on: S. typhimurium strains TA98, TA100, TA1535, TA1537 and E. coli strain WP2 uvrA; assay: Bacterial reverse mutation test; format: cell-based; conditions: 50–5000 μg/plate, plate incorporation, ±S9
# Outline: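 The assay followed OECD Guideline 471 and used S. typhimurium TA98, TA100, TA1535 and TA1537 and E. coli WP2 uvrA. It was run with and without S9 from livers of Aroclor 1254-treated Sprague-Dawley rats. One compound was tested at 21–5000 μg/plate by plate incorporation and pre-incubation. The other was tested at 50–5000 μg/plate in an initial toxicity-mutation test and a confirmatory mutation test.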
# [6] = tested on: Male and Female Hsd:ICR (CD-1) mice, bone marrow PCEs; assay: In vivo micronucleus assay in mice, S9229
# Outline: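 Hsd:ICR (CD-1) mice were gavaged once with the test compound suspended in 1% methylcellulose (20 mL/kg) in both the range-finding and definitive phases. The definitive phase used 0, 500, 624, 1352 and 2000 mg/kg bw, 5/sex/group, with bone marrow sampled at 24 h. Additional vehicle, 1352 and 2000 groups were sampled at 48 h. Femoral marrow smears were stained with acridine orange and scored for mnPCEs and PCE/TE ratio. Cyclophosphamide 50 mg/kg was the positive control.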
# [7] = tested on: Primary human lymphocytes; conditions: for dose with substantial toxicity (at least 50% reduction in mitotic index): preliminary toxicity test
# [8] = oral gavage 10 mg/kg bw, female
# [9] = oral gavage 30 mg/kg bw, female
# [10] = oral gavage 100 mg/kg bw, female
structure (smiles),measurement,setting,value
"COC[C@@H](CC(C)C)NC(=O)c1ccc(C)c(C)c1 [S9229, (R)-N-(1-methoxy-4-methylpentan-2-yl)-3,4-dimethylbenzamide]",% MS (EIC) Peak Area,[1]; 10 min,36.4%
same,% MS (EIC) Peak Area,[1]; 20 min,1.93%
same,% MS (EIC) Peak Area,[2]; 10 min,86.9%
same,% MS (EIC) Peak Area,[2]; 20 min,70.6%
same,% MS (EIC) Peak Area,[2]; 60 min,~22.6%
same,AUC(0-t),"[3]; female, iv, 1 mg/kg",1730 ± 376 ng·h/mL
same,Cmax,"[3]; female, iv, 1 mg/kg",3940 ± 1070 ng/mL
same,Tmax,"[3]; female, iv, 1 mg/kg",1.8 min
same,Vd,"[3]; female, iv, 1 mg/kg",2.82 L/kg
same,clearance,"[3]; female, iv, 1 mg/kg",7.9 mL/min/kg
same,half-life,"[3]; female, iv, 1 mg/kg",260 ± 99 min
same,bioavailability,"[3]; female, po",0.09 to 0.1%
same,AUC(0-t),"[3]; female, po, 10 mg/kg",15.2 ± 11.2 ng·h/mL
same,Cmax,"[3]; female, po, 10 mg/kg",10.5 ± 13.9 ng/mL
same,Tmax,"[3]; female, po, 10 mg/kg",15 min
same,bioavailability,"[3]; female, po, 10 mg/kg",0.09%
same,half-life,"[3]; female, po, 10 mg/kg",57.6 ± 18 min
same,AUC(0-t),"[3]; female, po, 30 mg/kg",49.5 ± 31.7 ng·h/mL
same,Cmax,"[3]; female, po, 30 mg/kg",55.4 ± 43.9 ng/mL
same,Tmax,"[3]; female, po, 30 mg/kg",15 min
same,bioavailability,"[3]; female, po, 30 mg/kg",0.1%
same,half-life,"[3]; female, po, 30 mg/kg",109 ± 127 min
same,AUC(0-t),"[3]; female, po, 100 mg/kg",175 ± 169 ng·h/mL
same,Cmax,"[3]; female, po, 100 mg/kg",102 ± 124 ng/mL
same,Tmax,"[3]; female, po, 100 mg/kg",100 min
same,bioavailability,"[3]; female, po, 100 mg/kg",0.1%
same,half-life,"[3]; female, po, 100 mg/kg",61.8 ± 19.2 min
same,ratio of female/male AUC0-24hr,[3]; iv 1 mg/kg,1.02
same,ratio of female/male Cmax,[3]; iv 1 mg/kg,1.08
same,CL as % of hepatic blood flow,"[3]; iv, females",14.4%
same,CL as % of hepatic blood flow,"[3]; iv, males",13.9%
same,AUC(0-t),"[3]; male, iv, 1 mg/kg",1690 ± 416 ng·h/mL
same,Cmax,"[3]; male, iv, 1 mg/kg",3650 ± 1180 ng/mL
same,Tmax,"[3]; male, iv, 1 mg/kg",1.8 min
same,Vd,"[3]; male, iv, 1 mg/kg",3.47 L/kg
same,clearance,"[3]; male, iv, 1 mg/kg",7.65 mL/min/kg
same,half-life,"[3]; male, iv, 1 mg/kg",323 ± 130 min
same,bioavailability,"[3]; male, po",0.04 to 0.1%
same,AUC(0-t),"[3]; male, po, 10 mg/kg",11.3 ± 10 ng·h/mL
same,Cmax,"[3]; male, po, 10 mg/kg",19.4 ± 24 ng/mL
same,Tmax,"[3]; male, po, 10 mg/kg",15 min
same,bioavailability,"[3]; male, po, 10 mg/kg",0.07%
same,half-life,"[3]; male, po, 10 mg/kg",82.8 ± 76.8 min
same,AUC(0-t),"[3]; male, po, 30 mg/kg",20.6 ± 3.7 ng·h/mL
same,Cmax,"[3]; male, po, 30 mg/kg",11.9 ± 0.6 ng/mL
same,Tmax,"[3]; male, po, 30 mg/kg",15 min
same,bioavailability,"[3]; male, po, 30 mg/kg",0.04%
same,half-life,"[3]; male, po, 30 mg/kg",107 ± 41.4 min
same,AUC(0-t),"[3]; male, po, 100 mg/kg",175 ± 57.8 ng·h/mL
same,Cmax,"[3]; male, po, 100 mg/kg",52.3 ± 12 ng/mL
same,Tmax,"[3]; male, po, 100 mg/kg",49.8 min
same,bioavailability,"[3]; male, po, 100 mg/kg",0.1%
same,half-life,"[3]; male, po, 100 mg/kg",134 ± 65.4 min
same,AUC0-24hr Ratio,[3]; [8],1
same,Cmax Ratio,[3]; [8],1
same,AUC0-24hr Ratio,"[3]; oral gavage 10 mg/kg bw, male",1
same,Cmax Ratio,"[3]; oral gavage 10 mg/kg bw, male",1
same,AUC0-24hr Ratio,[3]; [9],3.26
same,Cmax Ratio,[3]; [9],5.28
same,AUC0-24hr Ratio,"[3]; oral gavage 30 mg/kg bw, male",1.82
same,Cmax Ratio,"[3]; oral gavage 30 mg/kg bw, male",0.61
same,AUC0-24hr Ratio,[3]; [10],11.5
same,Cmax Ratio,[3]; [10],9.68
same,AUC0-24hr Ratio,"[3]; oral gavage 100 mg/kg bw, male",15.5
same,Cmax Ratio,"[3]; oral gavage 100 mg/kg bw, male",2.70
same,parent compound as % of the total peak area,[4],less than 1%
same,"Reverse mutation (in vitro), Result",[5],not mutagenic; also recorded: Negative
same,"Micronucleus formation (in vivo), Result","[6]; 500, 624, 1352, 2000 mg/kg bw (oral)",neither clastogenic nor aneugenic; also recorded: Negative
same,well tolerated highest dose tested,"[6]; preliminary dose range finding, oral, male and female mice",2000 mg/kg bw
same,dose levels with visible precipitate in treatment medium,[7]; beginning of the treatment period,≥ 322 µg/mL
same,dose with substantial toxicity (at least 50% reduction in mitotic index),[7]; non-activated 20-h exposure,≥ 263 µg/mL
same,dose with substantial toxicity (at least 50% reduction in mitotic index),[7]; non-activated and S9-activated 4-h exposure,≥ 789 µg/mL
